Results pooled from the literature.
Each line is one published result; the experiments were not run side by side.
MAL12: Alpha-glucosidase MAL12 (MAL12, Saccharomyces cerevisiae S288c, UniProt P53341)
ADRA1A: Alpha-1A adrenergic receptor (ADRA1A, Homo sapiens, UniProt P35348)

SMILES | target | effect on | action | technique | concentration | inhibition [%]
O=c1cc(-c2ccc(O)cc2)oc2cc(O)cc(O)c12 | MAL12 | enzyme activity | inhibitor | absorbance | 50 µM | 78.6
CCCCCCCCCCCCCCCCCC(=O)OCC(C)(C)CC1=C(O)C(=O)c2ccccc2C1=O | MAL12 | enzyme activity | inhibitor | – | 50 µM | > 70
C[C@H]1O[C@H](O[C@H]2[C@H](O)[C@@H](O)[C@@H](O[C@H]3[C@H](O)[C@@H](O)C(O)O[C@@H]3CO)O[C@@H]2CO)[C@H](O)[C@@H](O)[C@@H]1N[C@H]1C=C(CO)[C@@H](O)[C@H](O)[C@H]1O (stereo partly shown) | MAL12 | enzyme activity | inhibitor | absorbance | 50 µM | 37.9
COc1cc2c3c(c1OC)-c1c(OC)ccc(Br)c1CC3N(C)CC2 (stereo not shown) | ADRA1A | ligand displacement | – | radioligand | 10 µM | 95
COc1cc(O)c2c(c1)oc(=O)c1c3cc(O)c(O)cc3oc21 | MAL12 | enzyme activity | inhibitor | absorbance | 128 µM | ~90
NC/C(=C\F)COc1cccc(Cn2c(=S)[nH]c(=O)c3[nH]cnc32)c1 | Histamine H2 receptor (HRH2, Homo sapiens, UniProt P25021) | ligand displacement | – | radioligand | 10 µM | < 50
CC[N+]1(C)CCc2cc(OC)c(OC)c3c2C1Cc1cccc(OC)c1-3 (stereo not shown) | ADRA1A | ligand displacement | – | radioligand | 10 µM | 13
O=c1c(O)c(-c2ccc(O)c(O)c2)oc2cc(O)cc(O)c12 | MAL12 | enzyme activity | inhibitor | absorbance | 50 µM | 98.7
CCCCCCCCCCCC(=O)OCC(C)(C)CC1=C(O)C(=O)c2ccccc2C1=O | MAL12 | enzyme activity | inhibitor | – | 50 µM | > 70
COc1cc2c3c(c1OC)-c1c(OC)ccc(N4CCOCC4)c1CC3N(C)CC2 (stereo not shown) | ADRA1A | ligand displacement | – | radioligand | 10 µM | 65
C#Cc1cc(-c2cc(Nc3nc(N[C@@H](C)c4ccc(F)cn4)ncc3Cl)n[nH]2)ccc1C=O | Tyrosine-protein kinase Lyn (LYN, Homo sapiens, UniProt P07948) | enzyme activity | inhibitor | – | 0.2 µM | 89.2
COc1cc2c3c(c1OC)-c1c(OC)ccc(Cl)c1CC3N(C)CC2 (racemic) | ADRA1A | ligand displacement | – | radioligand | 10 µM | 99
O=c1c(O)c(-c2ccc(O)c(O)c2)oc2c(Br)c(O)c(Br)c(O)c12 | MAL12 | enzyme activity | inhibitor | absorbance | 50 µM | 95.8
